Assay results from ChEMBL document CHEMBL1123290, “Synthesis, antimalarial activity, and quantitative structure-activity relationships of tebuquine and a series of related 5-[(7-chloro-4-quinolinyl)amino]-3-[(alkylamino)methyl] [1,1'-biphenyl]-2-ols and N omega-oxides” (1986).

Columns and labels:
Type in all cases: functional
Mus musculus [1] = assay: Compound was evaluated for parenteral antimalarial activity against Plasmodium berghei in mice (Mus musculus) after single dose (40 mg/kg subcutaneous); no of mice (Mus musculus) surviving at 60 days post infection, 3 cured
Procedure, shortened: (§1)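 Mice were infected with a normal drug-sensitive Plasmodium berghei strain. At 72 h postinfection each received one subcutaneous dose of compound dissolved or suspended in peanut oil, in five-mouse groups per dose. The read-out was the number of mice alive at 60 days postinfection, which were scored as cured.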

Plasmodium berghei [2] = assay: Change in mean survival time for control (average 6.2 days) versus treated mice (Mus musculus) 72 hrs after 320 mg/kg subcutaneous dose
Plasmodium berghei [3] = assay: Change in mean survival time for control (average of 6.2 days) versus treated mice (Mus musculus) 72 hrs after 80 mg/kg subcutaneous dose
Plasmodium berghei [4] = assay: Change in mean survival time for control (average 6.2 days) versus treated mice (Mus musculus) 72 hrs after 10 mg/kg subcutaneous dose
Mus musculus [5] = assay: Antimalarial activity of compound administered as a single subcutaneous dose of 10mg/kg, 72 hrs post infection measured as number of mice (Mus musculus) surviving at 60 days post infection; procedure, shortened: as §1
Plasmodium berghei [6] = assay: Change in mean survival time for control (average 6.2 days) versus treated mice (Mus musculus) 72 hrs after […] subcutaneous dose
Plasmodium berghei [7] = assay: Antimalarial activity as 60-day survivors in infected mice (Mus musculus) after single 320mg/kg subcutaneous dose 72 hr post infection; procedure, shortened: as §1
Mus musculus [8] = assay: Antimalarial activity, administered as a single subcutaneous dose of 640 mg/kg, 72 hrs post infection measured as number of mice (Mus musculus) surviving at 60 days post infection; procedure, shortened: as §1
Plasmodium berghei [9] = assay: Change in mean survival time for control (average 6.2 days) versus treated mice (Mus musculus) 72 hrs after 160 mg/kg subcutaneous dose
Plasmodium berghei [10] = assay: Change in mean survival time for control (average 6.2 days) versus treated mice (Mus musculus) 72 hrs after 20 mg/kg subcutaneous dose
Plasmodium berghei [11] = assay: Difference in mean survival time in mice (Mus musculus) (control = 6.2 days) after single 40mg/kg subcutaneous dose 72hr post infection
Mus musculus [12] = assay: Antimalarial activity, administered as a single subcutaneous dose of 80 mg/kg, 72 hrs post infection measured as number of mice (Mus musculus) surviving at 60 days post infection; procedure, shortened: as §1
Plasmodium berghei [13] = assay: Change in mean survival time for control (average 6.2 days) versus treated mice (Mus musculus) 72 hrs after 5 mg/kg subcutaneous dose
Plasmodium berghei [14] = assay: Antimalarial activity in primary screen
Plasmodium berghei [15] = assay: Change in mean survival time for control (average 6.2 days) versus treated mice (Mus musculus) 72 hrs after 640 mg/kg subcutaneous dose
Plasmodium berghei [16] = assay: Antimalarial activity as 60-day survivors in Plasmodium berghei infected mice (Mus musculus) after single 160mg/kg subcutaneous dose 72 hr post infection; procedure, shortened: as §1
Plasmodium berghei [17] = assay: (§2) Change in mean survival time for control (average 6.2 days) versus treated mice (Mus musculus) 72 hrs after […] subcutaneous dose
Mus musculus [18] = assay: Delta MST, difference in mean survival time of the control mice (an average of 6.2 days) from the mean survival time of the treated mice after a single sc dose of 1.25 mg/kg, 72-h postinfection; conditions: route subcutaneous
Mus musculus [19] = assay: Delta MST, difference in mean survival time of the control mice (an average of 6.2 days) from the mean survival time of the treated mice after a single sc dose of 160 mg/kg, 72-h postinfection; conditions: route subcutaneous
Mus musculus [20] = assay: Antimalarial activity, administered as a single subcutaneous dose of 40 mg/kg, 72 hrs post infection measured as number of mice (Mus musculus) surviving at 60 days post infection; procedure, shortened: as §1
Plasmodium berghei [21] = assay: Antimalarial activity as 60-day survivors in infected mice (Mus musculus) after single 20 mg/kg subcutaneous dose 72hr post infection; procedure, shortened: as §1
Plasmodium berghei [22] = assay: Change in mean survival time for control (average 6.2 days) versus treated mice (Mus musculus) after 160 mg/kg subcutaneous dose
Plasmodium berghei [23] = assay: as §2; remark: listed apart in the source
Mus musculus [24] = assay: Compound was evaluated for parenteral antimalarial activity against Plasmodium berghei in mice (Mus musculus) after single dose (1.25 mg/kg subcutaneously)
Plasmodium berghei [25] = assay: Change in mean survival time for control (average 6.2 days) versus treated mice (Mus musculus) after 40 mg/kg subcutaneous dose
Plasmodium berghei [26] = assay: Change in mean survival time of Plasmodium berghei infected mice (Mus musculus) after […] subcutaneous dose
Plasmodium berghei [27] = assay: Change in mean survival time of Plasmodium berghei infected mice (Mus musculus) after 5 mg/kg subcutaneous dose
Plasmodium berghei [28] = assay: Change in mean survival time in control (average 6.2 days) versus treated mice (Mus musculus) after 80 mg/kg subcutaneous dose
Plasmodium berghei [29] = assay: Change in mean survival time for control (average 6.2 days) versus treated mice (Mus musculus) after 320 mg/kg subcutaneous dose
Plasmodium berghei [30] = assay: Change in mean survival time of Plasmodium berghei infected mice (Mus musculus) on 1.25 mg/kg subcutaneous dose
Plasmodium berghei [31] = assay: Difference in mean survival time of Plasmodium berghei infected mice (Mus musculus) after 10 mg/kg subcutaneous dose
Plasmodium berghei [32] = assay: Change in mean survival time for control (average 6.2 days) versus treated mice (Mus musculus) after 20 mg/kg subcutaneous dose
Mus musculus [33] = assay: Compound was evaluated for parenteral antimalarial activity against Plasmodium berghei in mice (Mus musculus) after single dose (mg/kg subcutaneously) 20
Mus musculus [34] = assay: Compound was evaluated for parenteral antimalarial activity against Plasmodium berghei in mice (Mus musculus) after single dose (mg/kg subcutaneously) 40
Mus musculus [35] = assay: Compound was evaluated for parenteral antimalarial activity against Plasmodium berghei in mice (Mus musculus) after single dose (80 mg/kg subcutaneously)

| SMILES | Delta MST (Plasmodium berghei [2]) [days] | Delta MST (Plasmodium berghei [3]) [days] | Delta MST (Plasmodium berghei [4]) [days] | Delta MST (Plasmodium berghei [6]) [days] | No. of mice cured (Plasmodium berghei [7]) | No. of mice cured (Mus musculus [8]) | Delta MST (Plasmodium berghei [9]) [days] | Delta MST (Plasmodium berghei [10]) [days] | Delta MST (Plasmodium berghei [11]) [days] | No. of mice cured (Mus musculus [12]) | Delta MST (Plasmodium berghei [13]) [days] | ED30 (Plasmodium berghei [14]) [mg/kg] | Delta MST (Plasmodium berghei [15]) [days] | No. of mice cured (Plasmodium berghei [16]) | Delta MST (Plasmodium berghei [17]) [days] | also measured |
| --- | --- | --- | --- | --- | --- | --- | --- | --- | --- | --- | --- | --- | --- | --- | --- | --- |
| CCN(CC)Cc1cc(Nc2ccnc3cc(Cl)ccc23)cc(-c2cccc(C(F)(F)F)c2)c1O | 21.9 | 28.2 | 15.2 | 9.7 | 3 | 3 | 21.9 | 23.7 | 31.4 | 2 | 13.5 | 16.3 | 17.9 | 4 | 0.5 | No. of mice cured (Mus musculus [1]): 3; No. of mice cured (Mus musculus [5]): 1 |
| Oc1c(CNC2CCCCC2)cc(Nc2ccnc3cc(Cl)ccc23)cc1-c1ccc(Cl)cc1 | -0.4 | 23.6 | 4.1 | 0.5 | 4 | 4 | 20.6 | 12.9 | 17.9 | 3 | 1.5 |  | 17.6 | 4 |  | Delta MST (Mus musculus [18]): 0.7 days |
| CCN(CC)Cc1cc(Nc2ccnc3cc(Cl)ccc23)cc(-c2cccc(Cl)c2)c1O |  |  | 15.5 | 1.3 | 5 | 4 |  | 22.4 | 29.4 | 2 | 3.9 | 17.3 | 21.9 | 4 | 0.3 | Delta MST (Mus musculus [19]): 31.9 days; No. of mice cured (Mus musculus [20]): 3; No. of mice cured (Plasmodium berghei [21]): 1 |
| CCN(CC)Cc1cc(Nc2cc[n+]([O-])c3cc(Cl)ccc23)cc(-c2cccc(C(F)(F)F)c2)c1O |  |  |  |  | 1 | 4 |  |  |  |  |  | 113 |  |  |  | Delta MST (Plasmodium berghei [22]): 21.1 days; Delta MST (Plasmodium berghei [23]): 27.9 days; Delta MST (Mus musculus [24]): 0.3; Delta MST (Plasmodium berghei [25]): 8.5 days; Delta MST (Plasmodium berghei [26]): -0.1 days; Delta MST (Plasmodium berghei [27]): 0.3 days; Delta MST (Plasmodium berghei [28]): 11.7 days; Delta MST (Plasmodium berghei [29]): 24.9 days; Delta MST (Plasmodium berghei [30]): 0.3 days; Delta MST (Plasmodium berghei [31]): 1.1 days; Delta MST (Plasmodium berghei [32]): 5.9 days |
| CCN(CC)Cc1cc(Nc2cc[n+]([O-])c3cc(Cl)ccc23)cc(CN(CC)CC)c1O |  |  |  |  | 3 | 3 |  |  |  |  |  |  |  | 1 |  | Delta MST (Mus musculus [33]): 3.9 days; Delta MST (Mus musculus [34]): 6.9 days; Delta MST (Mus musculus [35]): 8.5 days |
